Results of several laboratories.
Lines come from different studies, so protocols differ. pKi: −log10 of the molar value.
Target: D(4) dopamine receptor (DRD4, Homo sapiens, UniProt P21917)
Method: radioligand
Residues used in one study (P21917 1-419): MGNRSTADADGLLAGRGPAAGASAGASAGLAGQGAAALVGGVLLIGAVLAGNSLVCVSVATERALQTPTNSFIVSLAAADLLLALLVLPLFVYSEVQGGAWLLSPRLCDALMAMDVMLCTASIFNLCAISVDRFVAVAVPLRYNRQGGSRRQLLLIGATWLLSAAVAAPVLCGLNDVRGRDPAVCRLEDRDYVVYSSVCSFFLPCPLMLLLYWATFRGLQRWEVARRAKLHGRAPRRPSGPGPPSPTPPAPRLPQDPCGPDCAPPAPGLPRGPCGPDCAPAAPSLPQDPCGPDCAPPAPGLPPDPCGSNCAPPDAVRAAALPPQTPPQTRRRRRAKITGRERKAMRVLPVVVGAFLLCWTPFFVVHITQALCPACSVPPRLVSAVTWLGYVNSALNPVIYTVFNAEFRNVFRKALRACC

`O=C1c2ccccc2CCCN1CCCCN1CCN(c2ccccn2)CC1` has a pKi of 8.19 (ligand displacement).
With `Oc1ccc(CCC2=NCCN2CCc2ccccc2)cc1` the pKi was under 5.00 (ligand displacement).
`CCCCN1CCC(COC(=O)c2ccc(N)c(OCF)c2)CC1` has a pKi of under 5.00 (cell-free assay).
With `Oc1cccc(CCC2=NCCN2CCc2ccccc2)c1` the pKi was 6.23 (ligand displacement).
For `CCCCCCCCCCCCNCCCc1ccc([N+](=O)[O-])cc1`, the pKi was 5.74 (ligand displacement).
With `c1ccc(CCC2=NCCN2CCc2ccccc2)cc1` the pKi was 6.12 (ligand displacement).
`CCN(CC)c1ccc(C2Nc3ccc(C(=O)c4ccccc4)cc3NC3=C2C(=O)CC(C)(C)C3)cc1` (centres unmarked) has a pKi of 5.82 (cell-free assay).
`Cc1ccc(OC[C@@H]2CN(CCN3CCc4ccccc43)CCO2)cn1` gave a pKi of 6.30 (ligand displacement).
`CCOc1c(O)cc(Br)c2c1CN1CCc3cc(OCC(F)F)c(O)cc3[C@@H]1C2` has a pKi of 5.57 (cell-free assay).
The pKi of `CCCCCCCNCCCc1ccccc1` is reported as 6.41 (ligand displacement).
`COc1ccc2c(c1)C(=O)N(CCCN1CCN(c3ccccc3OC)CC1)C2` gave a pKi of 8.08 (ligand displacement).
